# ASAP1 inh – ASAP1 ArfGAP inhibition; ASAP1-stimulated ARF1 GTP hydrolysis, GDP FP detection; Q9ULH1; inhibition, % at 16.5 µM; AID 624377; hit rate 0.19% among 360,000; in the data active means inhibition above about 25%;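 further: 0% = vehicle with enzyme and substrate and 100% = no enzyme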
# Target sequence (Q9ULH1 325-724 limits assumed): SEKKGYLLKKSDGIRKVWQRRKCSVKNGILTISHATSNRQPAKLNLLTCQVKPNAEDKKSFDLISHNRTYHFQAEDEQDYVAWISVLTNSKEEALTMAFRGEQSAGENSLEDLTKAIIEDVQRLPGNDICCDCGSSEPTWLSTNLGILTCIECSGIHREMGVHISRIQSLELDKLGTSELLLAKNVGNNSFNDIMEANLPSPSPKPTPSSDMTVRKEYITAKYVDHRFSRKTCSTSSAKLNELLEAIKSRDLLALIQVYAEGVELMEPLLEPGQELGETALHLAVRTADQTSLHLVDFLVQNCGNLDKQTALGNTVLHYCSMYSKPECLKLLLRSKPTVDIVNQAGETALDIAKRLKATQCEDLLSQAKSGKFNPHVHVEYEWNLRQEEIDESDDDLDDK
# esBAF inh – SWI/SNF esBAF complex inhibition; mouse ES cells, Bmi1-luciferase knock-in reporter, 24 h; 100% = twice the neutral-well signal; reporter increase, % at 12.5 µM; hit rate 2% among 350,000; in the data active means activation above about 40%; inconclusive means no clear call, values can overlap the other calls;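 further: 0% = median of the plate's neutral control wells and 100% = double that signal; a rise in the Bmi1 reporter signal indicates esBAF inhibition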
# SMARCA2 activ – activators of SMARCA2 function; MG213 cells, MMTV-luciferase reporter, dexamethasone, overnight; activation, % at 9.1 µM; hit rate 1% among 370,000; AID 652017; in the data active means activation above about 7.8%;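 further: 0% = vehicle wells and 100% = reference activator wells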
# ARFGAP1 inh – inhibitors of rat ARFGAP1; hit rate 0.26% among 360,000; inhibition, % at 16.5 µM; AID 651572; Arfgap1-stimulated ARF1 GTP hydrolysis, GDP FP detection; Q62848;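 active means inhibition above a per-plate limit, mean inhibition of low control wells plus 3 SD, cut at about 25% in these data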;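 further: 0% = DMSO wells with enzyme and 100% = wells lacking Arfgap1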
# Target sequence (Q62848 1-136 limits assumed): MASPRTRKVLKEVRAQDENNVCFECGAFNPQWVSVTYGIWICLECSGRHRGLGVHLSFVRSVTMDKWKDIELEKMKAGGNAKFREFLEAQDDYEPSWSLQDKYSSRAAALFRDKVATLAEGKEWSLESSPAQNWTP
#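 system = rat Arfgap1 catalytic domain, aa 1-136 | technique = FP, GDP Alexa 633 tracer displaced from anti-GDP antibody, 620/688 nm | compound = one concentration, 16.5 µM, DMSO 1.26% | medium = HEPES-based buffer, pH 7.5 | timing = compound-enzyme preincubation 20 min, reaction 120 min, detection 60 min, 25 °C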
# Active calls of the source: *; ? = inconclusive; nt = not tested or not shown. Hits are enriched below; roughly 2.6% of the tested compounds scored in any of these assays.
SMILES,ASAP1 inh,esBAF inh,SMARCA2 activ,ARFGAP1 inh
COc1ccc(-c2nc(-c3cccc(C)c3)no2)cc1OC,nt,46*,nt,nt
Cn1c(CN2CCCC2)nc2cc(NC(=O)c3ccc(Cl)cc3)ccc21,-5,53*,2,0
C[C@@H]1CN([C@H](C)CO)C(=O)c2cc(NC(=O)Nc3cccc4ccccc34)ccc2O[C@@H](C)CCCCO[C@H]1CN(C)S(=O)(=O)c1ccc(F)cc1,nt,-3,nt,nt
Cc1noc(C)c1C(=O)Nc1sccc1C(N)=O,13,-12,7.9*,6
CCCNC(=O)Nc1ccc2c(c1)C(=O)N(C)C[C@@H](OC)[C@@H](C)CN(C(=O)C1CCOCC1)[C@@H](C)CO2,nt,-2,nt,nt
O=C(COc1ccc(C(=O)NCc2cccnc2)cc1)Nc1cccc(C(F)(F)F)c1,8,-16,-1,-1
COc1ccc(/C=C/C(=O)N(C)C2CCCCC2)cc1Br,-8,nt,2,7
NC(=O)Nc1ccc(C(=O)OCC(=O)Nc2sccc2C(N)=O)cc1,0,-2,2,3
Cc1ccn2c(=O)nc(SCC(=O)N3CCCCCC3)nc2c1,4,7,0,-7
COc1ccc(NC(=O)N(C)C[C@H]2Oc3c(NC(=O)c4cnccn4)cccc3C(=O)N([C@H](C)CO)C[C@@H]2C)cc1,nt,8,nt,nt
C[C@H](CO)N1C[C@H](C)[C@H](CN(C)CC2CCCC2)OCc2cnnn2CCCC1=O,nt,1,nt,nt
COc1ccc(C(C)(O)c2nc(-c3ccccc3)cs2)cc1 (configuration not stated),-1,3,-3,11
CCCc1nc(-c2ccc(-c3ccc(F)cc3)cc2)no1,6,58*,0,5
CCCOC(=O)c1ccc(NC(=O)C2CCCO2)cc1 (configuration not stated),0,50*,2,-3
COc1ccc(CNC(=O)C[C@@H]2C[C@@H]3c4cc(NC(=O)CN(C)C)ccc4O[C@@H]3[C@H](CO)O2)cc1,nt,0,nt,nt
COc1ccc2[nH]cc(C(=O)CNc3nc(C)cs3)c2c1,9,70*,4,-5
CO[C@H]1CN(C)C(=O)c2cc(NS(=O)(=O)CC(F)(F)F)ccc2OC[C@H](C)N(C(=O)NC(C)C)C[C@H]1C,nt,2,nt,nt
CC1=Nc2ccccc2/C1=C\c1sc(Nc2ccc(C)cc2)nc1O,7,nt,-1,7
Cc1ccc(C(=O)CNc2ccccc2)cc1,-1,62*,3,6
C[C@@H]1CN([C@H](C)CO)C(=O)c2cc(NC(=O)Nc3ccccc3)ccc2O[C@@H](C)CCCCO[C@H]1CN(C)S(=O)(=O)c1cn(C)cn1,nt,0,nt,nt
CCOC(=O)c1cnc(/N=C/N(C)C)s1,-4,nt,7.9*,4
COC1CCN(C(=O)C2CCC(=O)N(C3CCCCCC3)C2)CC1 (configuration not stated),7,56*,6,-11
O=C(NCCC1=CCCCC1)c1ccc2c(=O)n3c(nc2c1)CCCCC3,4,43*,1,-3
Cc1nc2c(OCc3ccc(F)cc3)cccn2c1N(C)C(=O)CCC1CCCC1,4,8,-4,13
O=[N+]([O-])c1cccnc1NCCNc1ncc(C(F)(F)F)cc1Cl,2,48*,6,8
SMILES,ASAP1 inh,esBAF inh,SMARCA2 activ,ARFGAP1 inh
O=C(c1ccc(-c2ccccc2Cl)o1)N1CCC1,13,84*,5,0
CCCn1nnnc1NC(=O)c1cc(Br)ccc1OC,-5,nt,1,9
CCN(CC)S(=O)(=O)c1ccc2c(c1)nc(-c1ccccn1)n2C,9,60*,5,8
COc1ccc(C(=O)Nc2cccc(/C(C)=N/NC(=O)c3ccc([N+](=O)[O-])c(C)c3)c2)cc1OC,-1,24,-1,14
COC(=O)[C@H]1C[C@@]2(O)CN(S(=O)(=O)c3ccc(C)cc3)C[C@@]2(OC(=O)NCC2CCCCC2)C[C@H]1C(=O)OC,-4,52*,-5,1
CCCOC(=O)c1ccc(NC(=O)C(CC)CC)cc1,-6,51*,2,-4
COC(=O)C[C@H]1CC[C@H]2[C@@H](COc3ccc(NC(=O)Nc4ccccc4C)cc3C(=O)N2C)O1,nt,-1,nt,nt
CC(=O)N(/N=C1\Sc2ccccc2C1=O)c1ccccc1C,8,38,7,8
CCCNC(=O)C[C@H]1CC[C@@H]2[C@H](COc3ccc(NC(=O)C4CCOCC4)cc3C(=O)N2C)O1,nt,-3,nt,nt
O=C(C[C@@H]1C=C[C@H](NC(=O)C2CC2)[C@H](CO)O1)NCCCN1CCOCC1,nt,1,nt,nt
Cc1cc(C(=O)O)ccc1N/C=C1\CCCC(C)C1=O (configuration not stated),-6,64*,4,1
O=C(NC(=S)Nc1cccc(NC(=S)NC(=O)c2ccccc2)c1)c1ccccc1,-10,66*,0,5
CCOC(=O)C(c1nc2ccccc2[nH]1)n1c(-c2ccccn2)nc2ccccc21 (configuration not stated),-14,49*,0,-3
c1ccc(N2CCN(c3nc4cc5c(cc4s3)OCCO5)CC2)cc1,9,48*,1,2
Cc1ccc2nc(-c3ccc(Cl)cc3)c(Cc3cccc(F)c3)n2c1,12,nt,1,22
O=C(NNc1nc2cc3c(cc2s1)OCO3)c1cccc(F)c1,5,47*,4,11
CO[C@H]1CN(C)C(=O)c2cc(NC(=O)c3cnccn3)ccc2OC[C@H](C)NC[C@H]1C,nt,1,nt,nt
O=C(Nc1ccc2c(c1)OCO2)c1ccc(Cl)nc1,3,nt,4,7
C[C@@H]1CCCCO[C@@H](CN(C)Cc2ccccc2)[C@H](C)CN([C@H](C)CO)C(=O)c2cc(NC(=O)C3CCCCC3)ccc2O1,nt,1,nt,nt
C(=C\c1cc(/C=C/c2ccccc2)ncn1)/c1ccccc1,-1,55*,4,-5
Cc1ccc(OCCOc2ccc(Br)cc2)c([N+](=O)[O-])n1,-16,65*,5,4
Cc1csc(NC(=O)c2ccc(COc3cccc(Cl)c3)o2)n1,nt,nt,-1,nt
Cc1cccc(CC(C)NC(=O)c2cc(COc3ccc(F)cc3F)on2)n1 (configuration not stated),-11,42*,0,-6
Cc1ccc(N2CC(C(=O)NC3CC3)CC2=O)cc1Cl (configuration not stated),6,-8,-2,7
Cc1cc(OCc2cc(C(=O)N(C)C(C)c3ccccn3)no2)cc(C)c1Cl (configuration not stated),3,57*,0,0
SMILES,ASAP1 inh,esBAF inh,SMARCA2 activ,ARFGAP1 inh
CCOC(=O)/C(=N\Nc1ncnc2ccccc12)c1ccc(OC)cc1,-1,-49,3,-3
COc1cccc2cc(-c3n[nH]c(=S)n3C)oc12,-22,nt,0,-4
CC(=O)Nc1cccc(-c2nc3ccccc3o2)c1,8,35,0,-8
CCSc1nncn1/N=C/c1ccc(OC)c(OC)c1,-5,18,3,-8
O=C(c1cccc(F)c1)N1CC[C@@H]2[C@@H](CO)Nc3ccc(C#Cc4ccc(F)cc4)cc3[C@@H]21,nt,1,nt,nt
Cc1ccccc1Nc1nc(N)nc(COC(=O)c2cccn2C)n1,11,48*,7,11
CC(=O)CCSc1ncnc2sc(-c3ccccc3)cc12,-5,77*,7,5
Cc1ccccc1NC(=O)C1Cc2ccccc2CN1C(=O)c1ccco1 (configuration not stated),7,55*,7,-1
